For orientation: IC50 means the point on the concentration scale where inhibition reaches its midpoint. The low end stands for greater potency in that assay, the high end for weaker potency in that assay.

Experimental findings from ChEMBL document CHEMBL1139212, “Indole alkaloids from three species of the Ervatamia genus: E. officinalis, E. divaricata, and E. divaricata Gouyahua” (J Nat Prod, 2007) are described below.

Each structure is given as a SMILES string.

The test system of one test is P388. The test is described as follows: Cytotoxicity against murine P388 cells by MTT method. It is filed as functional, cell-based. Particulars: Mus musculus. The procedure, abridged: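 In vitro growth inhibition of P-388 murine leukemia cells, read by MTT reduction; pseudolaric acid B served as positive control.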
On the technique in general: Tetrazolium assays rely on reduction of a dye to a coloured formazan, in cell work by metabolically active cells.

A further test deals with A549. Put plainly: Cytotoxicity against human A549 cells by SRB method. It is filed as functional, cell-based. The procedure, abridged: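 In vitro growth inhibition of A-549 human lung carcinoma cells, read by sulforhodamine B staining; pseudolaric acid B served as positive control.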
A general note: Sulforhodamine B stains cellular protein and so reports cell mass.

Take `CC[C@H]1C[C@@H]2C[C@H]3c4[nH]c5cc([C@@H]6C[C@H]7C(C(=O)OC)[C@@H](Cc8c6[nH]c6ccccc86)N(C)C[C@H]7CC)c(OC)cc5c4CCN(C2)[C@@H]13` (stereo partly specified): the IC50 with P388 was 840 nM; with A549, 1100 nM. Turning to `C/C=C1/CN(C)[C@@H]2Cc3c([nH]c4ccccc34)[C@H](c3cc4[nH]c5c(c4cc3OC)CCN3C[C@@H]4C[C@H](CC)[C@H]3[C@H]5C4)C[C@H]1C2C(=O)OC` (stereo partly specified), the IC50 in the test on P388 worked out at 110 nM; with A549, 520 nM. Taken in the same sequence, the figures for `CC[C@H]1C[C@@H]2C[C@H]3c4[nH]c5cc([C@@H]6C[C@H]7C(C(=O)OC)[C@@H](Cc8c6[nH]c6ccccc86)N(C)C[C@H]7CC)ccc5c4CCN(C2)[C@@H]13` (stereo partly specified) were 430 nM and 260 nM.

Consider `CC[C@@]12C=CCN3CC[C@]4(C(=C(C(=O)OC)C1)Nc1cc5c(cc14)[C@H]1[C@@H](O5)[C@H](O)[C@]4(CC)CC(C(=O)OC)=C5Nc6c(cc(O)c(OC)c6OC)[C@@]56CCN1[C@H]46)[C@H]32` [CONOPHYLLIDINE], for which the IC50 in the test on P388 was determined as 25 nM; in the test on A549, 44 nM.

On to `CC[C@H]1C[C@H]2CN3CCc4c([nH]c5cc([C@@H]6C[C@H]7C(C(=O)OC)[C@@H](Cc8c6[nH]c6ccccc86)N(C)C[C@H]7CC)c(OC)cc45)[C@](C(=O)OC)(C2)[C@H]13` (stereo partly specified) [ERVADIVARICATINE B], for which the IC50 came out at 360 nM with P388 and 430 nM in the test with A549. For the compound `COC(=O)C1=CC[C@@]23CC[C@@H]([C@@](C)(/C=C/C=C(\C)C(=O)O)OC2=O)[C@@]3(OC(C)=O)CC1` [PSEUDOLARIC ACID B], the IC50 in the test with P388 was found to be 3700 nM.
